Experimental data taken from ChEMBL document CHEMBL1921724, “In search of a cytostatic agent derived from the alkaloid lycorine: synthesis and growth inhibitory properties of lycorine derivatives” (Bioorg Med Chem, 2011).

System: not listed separately
Experiment: Growth inhibition of pro-apoptotic stimuli-resistant human U373 cells after 72 hrs by MTT assay
Type: functional, U-373MG ATCC
Conditions: U373 MG
Outline: (§1)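 Cells seeded at 10,000 to 40,000 cells/mL depending on cell type and allowed to attach for 24 h. They were then cultured 72 h with or without compound (untreated control). Living cells were measured by MTT reduction to formazan, read at 570 nm against a 630 nm reference. GI50 was derived from the growth levels.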

Question: With `O=C1c2cc3c(cc2[C@@H]2[C@H](O)[C@@H](O)C=C4CCN1[C@H]42)OCO3` as the molecule, how does the GI50 read?
Answer: > 100 µM

Question: For `CCCCCCCCCCCCCCCC(=O)O[C@H]1[C@H]2c3cc4c(cc3CN3CCC(=C[C@@H]1O[Si](C(C)C)(C(C)C)C(C)C)[C@H]23)OCO4`, which GI50 is on record?
Answer: 13 µM

Question: For `CC(C)[Si](O[C@H]1C=C2CCN3Cc4cc5c(cc4[C@H]([C@@H]1O)[C@@H]23)OCO5)(C(C)C)C(C)C`, which GI50 is on record?
Answer: 13 µM

Question: With `CCC(=O)O[C@H]1[C@H]2c3cc4c(cc3CN3CCC(=C[C@@H]1OC(=O)CC)[C@H]23)OCO4` as the molecule, how does the GI50 read?
Answer: 3 µM

Question: Which GI50 does the source give for `O=c1c2cc3c(cc2c2cccc4ccn1c42)OCO3` here?
Answer: 27 µM

Question: For `CC(=O)O[C@@H]1[C@@H](OC(C)=O)[C@H](OC(C)=O)C2=CCN3C(=O)c4cc5c(cc4[C@H]1[C@@H]23)OCO5`, which GI50 is on record?
Answer: > 100 µM

Question: Which GI50 does the source give for `CC(=O)O[C@H]1[C@H]2c3cc4c(cc3CN3CCC(=C[C@@H]1O)[C@H]23)OCO4` here?
Answer: 4 µM

System: not listed separately
Experiment: Growth inhibition of pro-apoptotic stimuli-sensitive human Hs683 cells after 72 hrs by MTT assay
Type: functional
Conditions: Hs 683, 72 h
Outline: as §1

Question: Which GI50 does the source give for `O=C1c2cc3c(cc2[C@@H]2[C@H](O)[C@@H](O)C=C4CCN1[C@H]42)OCO3` here?
Answer: > 100 µM

Question: For `CCCCCCCCCCCCCCCC(=O)O[C@H]1[C@H]2c3cc4c(cc3CN3CCC(=C[C@@H]1O[Si](C(C)C)(C(C)C)C(C)C)[C@H]23)OCO4`, which GI50 is on record?
Answer: 21 µM

Question: For `CC(C)[Si](O[C@H]1C=C2CCN3Cc4cc5c(cc4[C@H]([C@@H]1O)[C@@H]23)OCO5)(C(C)C)C(C)C`, which GI50 is on record?
Answer: 22 µM

Question: For `CCC(=O)O[C@H]1[C@H]2c3cc4c(cc3CN3CCC(=C[C@@H]1OC(=O)CC)[C@H]23)OCO4`, which GI50 is on record?
Answer: 8 µM

Question: For `O=c1c2cc3c(cc2c2cccc4ccn1c42)OCO3`, which GI50 is on record?
Answer: 19 µM

Question: With `CC(=O)O[C@@H]1[C@@H](OC(C)=O)[C@H](OC(C)=O)C2=CCN3C(=O)c4cc5c(cc4[C@H]1[C@@H]23)OCO5` as the molecule, how does the GI50 read?
Answer: > 100 µM

Question: Which GI50 does the source give for `CC(=O)O[C@H]1[C@H]2c3cc4c(cc3CN3CCC(=C[C@@H]1O)[C@H]23)OCO4` here?
Answer: 11 µM

System: A549
Experiment: Growth inhibition of pro-apoptotic stimuli-resistant human A549 cells after 72 hrs by MTT assay
Type: functional
Conditions: A549, 72 h
Outline: as §1

Question: Which GI50 does the source give for `O=C1c2cc3c(cc2[C@@H]2[C@H](O)[C@@H](O)C=C4CCN1[C@H]42)OCO3` here?
Answer: > 100 µM

Question: Which GI50 does the source give for `CCCCCCCCCCCCCCCC(=O)O[C@H]1[C@H]2c3cc4c(cc3CN3CCC(=C[C@@H]1O[Si](C(C)C)(C(C)C)C(C)C)[C@H]23)OCO4` here?
Answer: 9 µM

Question: For `CC(C)[Si](O[C@H]1C=C2CCN3Cc4cc5c(cc4[C@H]([C@@H]1O)[C@@H]23)OCO5)(C(C)C)C(C)C`, which GI50 is on record?
Answer: 15 µM

Question: For `CCC(=O)O[C@H]1[C@H]2c3cc4c(cc3CN3CCC(=C[C@@H]1OC(=O)CC)[C@H]23)OCO4`, which GI50 is on record?
Answer: 4 µM

Question: Which GI50 does the source give for `O=c1c2cc3c(cc2c2cccc4ccn1c42)OCO3` here?
Answer: 96 µM

Question: With `CC(=O)O[C@@H]1[C@@H](OC(C)=O)[C@H](OC(C)=O)C2=CCN3C(=O)c4cc5c(cc4[C@H]1[C@@H]23)OCO5` as the molecule, how does the GI50 read?
Answer: > 100 µM

Question: With `CC(=O)O[C@H]1[C@H]2c3cc4c(cc3CN3CCC(=C[C@@H]1O)[C@H]23)OCO4` as the molecule, how does the GI50 read?
Answer: 3 µM

System: T98G
Experiment: Growth inhibition of pro-apoptotic stimuli-resistant human T98G cells after 72 hrs by MTT assay
Type: functional
Conditions: not given
Outline: as §1

Question: With `O=C1c2cc3c(cc2[C@@H]2[C@H](O)[C@@H](O)C=C4CCN1[C@H]42)OCO3` as the molecule, how does the GI50 read?
Answer: > 100 µM

Question: With `CCCCCCCCCCCCCCCC(=O)O[C@H]1[C@H]2c3cc4c(cc3CN3CCC(=C[C@@H]1O[Si](C(C)C)(C(C)C)C(C)C)[C@H]23)OCO4` as the molecule, how does the GI50 read?
Answer: 3 µM

Question: For `CC(C)[Si](O[C@H]1C=C2CCN3Cc4cc5c(cc4[C@H]([C@@H]1O)[C@@H]23)OCO5)(C(C)C)C(C)C`, which GI50 is on record?
Answer: 11 µM

Question: With `CCC(=O)O[C@H]1[C@H]2c3cc4c(cc3CN3CCC(=C[C@@H]1OC(=O)CC)[C@H]23)OCO4` as the molecule, how does the GI50 read?
Answer: 0.6 µM

Question: For `O=c1c2cc3c(cc2c2cccc4ccn1c42)OCO3`, which GI50 is on record?
Answer: 96 µM

Question: Which GI50 does the source give for `CC(=O)O[C@@H]1[C@@H](OC(C)=O)[C@H](OC(C)=O)C2=CCN3C(=O)c4cc5c(cc4[C@H]1[C@@H]23)OCO5` here?
Answer: > 100 µM

Question: Which GI50 does the source give for `CC(=O)O[C@H]1[C@H]2c3cc4c(cc3CN3CCC(=C[C@@H]1O)[C@H]23)OCO4` here?
Answer: 2 µM

System: B16-F10
Experiment: Growth inhibition of pro-apoptotic stimuli-sensitive mouse B16F10 cells after 72 hrs by MTT assay
Type: functional
Conditions: B16-F10, 72 h
Outline: as §1

Question: With `O=C1c2cc3c(cc2[C@@H]2[C@H](O)[C@@H](O)C=C4CCN1[C@H]42)OCO3` as the molecule, how does the GI50 read?
Answer: > 100 µM

Question: For `CCCCCCCCCCCCCCCC(=O)O[C@H]1[C@H]2c3cc4c(cc3CN3CCC(=C[C@@H]1O[Si](C(C)C)(C(C)C)C(C)C)[C@H]23)OCO4`, which GI50 is on record?
Answer: 38 µM

Question: For `CC(C)[Si](O[C@H]1C=C2CCN3Cc4cc5c(cc4[C@H]([C@@H]1O)[C@@H]23)OCO5)(C(C)C)C(C)C`, which GI50 is on record?
Answer: 22 µM

Question: Which GI50 does the source give for `CCC(=O)O[C@H]1[C@H]2c3cc4c(cc3CN3CCC(=C[C@@H]1OC(=O)CC)[C@H]23)OCO4` here?
Answer: 29 µM

Question: Which GI50 does the source give for `O=c1c2cc3c(cc2c2cccc4ccn1c42)OCO3` here?
Answer: 34 µM

Question: Which GI50 does the source give for `CC(=O)O[C@@H]1[C@@H](OC(C)=O)[C@H](OC(C)=O)C2=CCN3C(=O)c4cc5c(cc4[C@H]1[C@@H]23)OCO5` here?
Answer: 83 µM

Question: With `CC(=O)O[C@H]1[C@H]2c3cc4c(cc3CN3CCC(=C[C@@H]1O)[C@H]23)OCO4` as the molecule, how does the GI50 read?
Answer: 43 µM

System: MCF7
Experiment: Growth inhibition of human MCF7 cells after 72 hrs by MTT assay
Type: functional
Conditions: MCF7, 72 h

Question: With `O=C1c2cc3c(cc2[C@@H]2[C@H](O)[C@@H](O)C=C4CCN1[C@H]42)OCO3` as the molecule, how does the GI50 read?
Answer: > 100 µM

Question: With `CCCCCCCCCCCCCCCC(=O)O[C@H]1[C@H]2c3cc4c(cc3CN3CCC(=C[C@@H]1O[Si](C(C)C)(C(C)C)C(C)C)[C@H]23)OCO4` as the molecule, how does the GI50 read?
Answer: 25 µM

Question: Which GI50 does the source give for `CC(C)[Si](O[C@H]1C=C2CCN3Cc4cc5c(cc4[C@H]([C@@H]1O)[C@@H]23)OCO5)(C(C)C)C(C)C` here?
Answer: 24 µM

Question: For `CCC(=O)O[C@H]1[C@H]2c3cc4c(cc3CN3CCC(=C[C@@H]1OC(=O)CC)[C@H]23)OCO4`, which GI50 is on record?
Answer: 22 µM

Question: For `O=c1c2cc3c(cc2c2cccc4ccn1c42)OCO3`, which GI50 is on record?
Answer: 27 µM

Question: With `CC(=O)O[C@@H]1[C@@H](OC(C)=O)[C@H](OC(C)=O)C2=CCN3C(=O)c4cc5c(cc4[C@H]1[C@@H]23)OCO5` as the molecule, how does the GI50 read?
Answer: > 100 µM

Question: Which GI50 does the source give for `CC(=O)O[C@H]1[C@H]2c3cc4c(cc3CN3CCC(=C[C@@H]1O)[C@H]23)OCO4` here?
Answer: 4 µM

System: SK-MEL-28
Experiment: Growth inhibition of pro-apoptotic stimuli-resistant human SK-MEL-28 cells after 72 hrs by MTT assay
Type: functional
Conditions: SK-MEL-28, 72 h
Outline: as §1

Question: With `O=C1c2cc3c(cc2[C@@H]2[C@H](O)[C@@H](O)C=C4CCN1[C@H]42)OCO3` as the molecule, how does the GI50 read?
Answer: > 100 µM

Question: For `CCCCCCCCCCCCCCCC(=O)O[C@H]1[C@H]2c3cc4c(cc3CN3CCC(=C[C@@H]1O[Si](C(C)C)(C(C)C)C(C)C)[C@H]23)OCO4`, which GI50 is on record?
Answer: 38 µM

Question: For `CC(C)[Si](O[C@H]1C=C2CCN3Cc4cc5c(cc4[C@H]([C@@H]1O)[C@@H]23)OCO5)(C(C)C)C(C)C`, which GI50 is on record?
Answer: 26 µM

Question: For `CCC(=O)O[C@H]1[C@H]2c3cc4c(cc3CN3CCC(=C[C@@H]1OC(=O)CC)[C@H]23)OCO4`, which GI50 is on record?
Answer: 43 µM

Question: For `O=c1c2cc3c(cc2c2cccc4ccn1c42)OCO3`, which GI50 is on record?
Answer: > 100 µM

Question: For `CC(=O)O[C@@H]1[C@@H](OC(C)=O)[C@H](OC(C)=O)C2=CCN3C(=O)c4cc5c(cc4[C@H]1[C@@H]23)OCO5`, which GI50 is on record?
Answer: > 100 µM

Question: For `CC(=O)O[C@H]1[C@H]2c3cc4c(cc3CN3CCC(=C[C@@H]1O)[C@H]23)OCO4`, which GI50 is on record?
Answer: 3 µM

System: PC-3
Experiment: Growth inhibition of human PC3 cells after 72 hrs by MTT assay
Type: functional
Conditions: PC-3, 72 h

Question: For `O=C1c2cc3c(cc2[C@@H]2[C@H](O)[C@@H](O)C=C4CCN1[C@H]42)OCO3`, which GI50 is on record?
Answer: > 100 µM

Question: Which GI50 does the source give for `CCCCCCCCCCCCCCCC(=O)O[C@H]1[C@H]2c3cc4c(cc3CN3CCC(=C[C@@H]1O[Si](C(C)C)(C(C)C)C(C)C)[C@H]23)OCO4` here?
Answer: 20 µM

Question: With `CC(C)[Si](O[C@H]1C=C2CCN3Cc4cc5c(cc4[C@H]([C@@H]1O)[C@@H]23)OCO5)(C(C)C)C(C)C` as the molecule, how does the GI50 read?
Answer: 18 µM

Question: With `CCC(=O)O[C@H]1[C@H]2c3cc4c(cc3CN3CCC(=C[C@@H]1OC(=O)CC)[C@H]23)OCO4` as the molecule, how does the GI50 read?
Answer: 41 µM

Question: For `O=c1c2cc3c(cc2c2cccc4ccn1c42)OCO3`, which GI50 is on record?
Answer: > 100 µM

Question: With `CC(=O)O[C@@H]1[C@@H](OC(C)=O)[C@H](OC(C)=O)C2=CCN3C(=O)c4cc5c(cc4[C@H]1[C@@H]23)OCO5` as the molecule, how does the GI50 read?
Answer: > 100 µM

Question: Which GI50 does the source give for `CC(=O)O[C@H]1[C@H]2c3cc4c(cc3CN3CCC(=C[C@@H]1O)[C@H]23)OCO4` here?
Answer: 3 µM
